Assay [1] deals with HEK-293 cells. The experiment in a line: Cytotoxicity / viability assay, HEK-293. Conditions: Homo sapiens, HEK293, read-out: HEK-293 IC50. The class given is cell-based. A digest of the protocol:
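HEK-293 cells were grown in medium per the provider's instructions with 100 units/mL penicillin and 100 μg/mL streptomycin, at 37 °C in 5 % CO2. Log-phase cells were seeded at 5000 per well, left 24 h, then exposed in triplicate to a range of test compound concentrations for 72 h. Resazurin was added for 4–6 h and fluorescence read. Values are relative to DMSO vehicle, with IC50 from a variable-slope normalized-response fit. Each compound was tested at least three times.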

Assay [2] concerns phosphorylation of FLT3 and ERK in MOLM14 cells. Description: Western blot, MOLM14 cells. The class given is cell-based, human. Conditions: 2 h. In a few lines: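 Cells kept at 37 °C under 5 % CO2. Total cell lysates separated by SDS-PAGE and transferred to nitrocellulose. Membranes probed with primary antibodies to pFLT3 Y842, total FLT3, pERK, total ERK and GAPDH, then with secondary antibodies, and imaged.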
In general terms: Immunoblotting shows a protein as a band on a membrane.

Assay [3] addresses KIT (Homo sapiens, UniProt P10721). Description: KINOMEscan site-directed competition binding assay, KIT. Conditions: 4.5 nM compound, 97 kinase panel. In a few lines:
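Competition binding read by qPCR against DNA-tagged kinases. Streptavidin magnetic beads loaded with biotinylated ligand (30 min, RT), biotin-blocked and washed. Kinase, beads and test compound (diluted from 100x DMSO stocks) combined in 20 % SeaBlock, 0.17x PBS, 0.05 % Tween 20, 6 mM DTT; 1 h RT with shaking. […] Kinase in eluate quantified by qPCR.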

The term IC50 denotes the point on the concentration scale where inhibition reaches its midpoint.

KIT, sequence (P10721 26-976): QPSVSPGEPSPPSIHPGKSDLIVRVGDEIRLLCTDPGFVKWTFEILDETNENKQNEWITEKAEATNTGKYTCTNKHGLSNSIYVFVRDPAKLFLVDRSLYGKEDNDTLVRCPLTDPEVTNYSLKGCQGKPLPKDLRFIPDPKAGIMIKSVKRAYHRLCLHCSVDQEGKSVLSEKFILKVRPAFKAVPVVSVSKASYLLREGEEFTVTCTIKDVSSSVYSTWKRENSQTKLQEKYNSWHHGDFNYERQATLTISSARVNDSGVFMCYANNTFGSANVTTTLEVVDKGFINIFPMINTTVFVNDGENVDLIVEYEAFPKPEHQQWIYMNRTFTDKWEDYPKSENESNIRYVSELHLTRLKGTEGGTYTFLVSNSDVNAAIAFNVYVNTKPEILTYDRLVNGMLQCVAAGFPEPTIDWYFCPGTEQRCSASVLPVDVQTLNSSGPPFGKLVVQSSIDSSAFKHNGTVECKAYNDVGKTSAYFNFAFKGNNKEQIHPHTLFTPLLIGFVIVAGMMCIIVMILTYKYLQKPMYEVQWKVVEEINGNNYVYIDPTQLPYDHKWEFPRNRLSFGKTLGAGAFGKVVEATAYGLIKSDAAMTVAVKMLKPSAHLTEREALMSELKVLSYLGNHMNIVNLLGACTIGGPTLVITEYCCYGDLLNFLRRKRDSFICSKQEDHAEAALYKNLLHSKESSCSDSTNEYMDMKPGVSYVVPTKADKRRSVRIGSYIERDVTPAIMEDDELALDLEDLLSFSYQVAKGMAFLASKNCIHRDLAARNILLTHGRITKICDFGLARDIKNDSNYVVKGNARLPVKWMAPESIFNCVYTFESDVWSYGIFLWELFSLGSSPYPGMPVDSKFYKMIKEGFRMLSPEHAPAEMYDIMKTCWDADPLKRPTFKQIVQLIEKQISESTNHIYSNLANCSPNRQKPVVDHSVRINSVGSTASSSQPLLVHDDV

Regarding `COc1cc(Nc2cccc(-c3cnc4cc(-c5ccc(S(C)(=O)=O)cc5)ccn34)n2)cc(OC)c1OC` [Compound 42, 6-(7-(4-(methylsulfonyl)phenyl)imidazo [1,2-a]pyridin-3-yl)-N-(3,4,5-trimethoxyphenyl)pyridin-2-amine], the IC50 in assay [1] was greater than 1 µM.

As to `Cn1cc(-c2ccn3c(-c4cccc(Nc5ccc(S(C)(=O)=O)cc5)n4)cnc3c2)cn1` [Compound 24, 6-(7-(1-methyl-1H-pyrazol-4-yl)imidazo [1,2-a]pyridin-3-yl)-N-(4-(methylsulfonyl)phenyl)pyridin-2-amine], the figures for the “inhibitory effects on the phosphorylation of FLT3 and ERK” value in assay [2] (1X IC50 (4.5 nM)) and in assay [2] (10X IC50) were “noticeable signal downregulation” and “nearly complete signal downregulation”, respectively. In addition, the “binding affinity with KIT” value in assay [3] was “minimal binding affinity”. Moreover, the 50% inhibitory concentration (IC50) in assay [1] was greater than 1 µM.

Consider `COc1ccc(Nc2cccc(-c3cnc4cc(-c5cnn(C)c5)ccn34)n2)cc1OC` [Compound 20, N-(3,4-dimethoxyphenyl)-6-(7-(1-methyl-1H-pyrazol-4-yl)imidazo [1,2-a]pyridin-3-yl)pyridin-2-amine], for which, in assay [1], the IC50 was greater than 1 µM.

These data come from publication PMC11590664 (European journal of medicinal chemistry, 2023).
